Consider nine compounds from ChEMBL document CHEMBL3228025, “Synthesis and analgesic activities of some (4-substituted phenyl-1-piperazinyl)alkyl 2-aminobenzoates and 2-aminonicotinates” (J Med Chem, 1979).

The structures appear in SMILES notation.

Data set [1] can be described thus: Acute toxicity in po dosed CD1 mouse after 7 days. Format: organism-based. As to conditions: in vivo. A digest of the protocol: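 Male CD1 mice, 20 ± 2 g, oral dosing at 10 mL/kg as an aqueous solution or suspension in 1% Tween 80 in distilled water. At least 10 animals per dose level, observed for 7 days. Oral LD50 calculated by the Litchfield–Wilcoxon method.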

In data set [2] the test system is Mus musculus. The experiment in a line: Analgesic activity in po dosed CD1 mouse assessed as inhibition of acetic acid-induced writhing administered 30 mins prior to acetic acid challenge measured after 15 mins. The format is functional. A digest of the protocol:
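Male CD1 mice, 20 ± 2 g, randomly grouped and dosed orally at several levels (10 mL/kg, 1% Tween 80 vehicle), with at least two groups of six per dose. After 30 min, 0.6% acetic acid was given ip at 10 mL/kg, and writhes were counted per group over 15 min. ED50 (dose halving writhes) was read graphically, with no SEM computed.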

Data set [3] concerns Mus musculus. The experiment in a line: Analgesic activity in po dosed OF1 mouse assessed as dose required to double paw licking reaction time after 30 mins by hot plate test. As to conditions: 0.5 h. The format is functional. A digest of the protocol: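 Male OF1 mice, 20 ± 2 g, given oral doses at several levels in 1% Tween 80 at 10 mL/kg, at least 10 per dose. After 30 min each mouse was placed on a metal plate at 56 °C and paw-licking latency was recorded. ED2 (dose doubling latency) was read graphically, with SEM and Dunnett's t versus controls.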
For orientation: In hot-plate and tail-flick tests a longer latency is read as antinociception.

A further data set relates to Rattus norvegicus. The experiment in a line: Antiinflammatory activity in po dosed CD1 rat assessed as inhibition of carrageenan-induced paw edema administered 1 hr prior to carrageenan challenge measured after 3 hrs. (In general: In the carrageenan paw model, swelling and tenderness develop within hours.)

A word on the LD50: it is the dose at which mortality reaches 50%. Low values mean greater toxicity, high ones lower toxicity. In general, ED50 refers to the dose that gives a 50% effect, or the effect in half of the subjects. Take `O=C(OCCN1CCN(c2ccccc2)CC1)c1ccccc1Nc1ccnc2cc(Cl)ccc12`: the LD50 at 168 h in data set [1] is 4250 mg/kg. Also, the median effective dose (ED50) with Mus musculus [2] was found to be 75 mg/kg. For the same compound, the ED2 in the data set with Mus musculus [3] is 200 mg/kg. In the data set on Rattus norvegicus, the ED40 came to 120 mg/kg.
With `O=C(OCCN1CCN(c2cccc(Cl)c2)CC1)c1ccccc1Nc1ccnc2cc(Cl)ccc12`, the 50% lethal dose (LD50) at 168 h in data set [1] stood at 4000 mg/kg. Moreover, in the data set on Mus musculus [2], the median effective dose (ED50) was 10 mg/kg. Besides, the ED2 in the data set with Mus musculus [3] was 60 mg/kg. In addition, in the data set on Rattus norvegicus, the ED40 was above 100 mg/kg.
In the same order, the values of `O=C(OCCN1CCN(c2cccc(OC(F)(F)F)c2)CC1)c1ccccc1Nc1ccnc2cc(Cl)ccc12` are 4000 mg/kg, 120 mg/kg, above 300 mg/kg and 50 mg/kg.
In the same order, the values of `O=C(OCCN1CCN(c2ccccc2)CC1)c1ccccc1Nc1ccnc2c(Cl)cccc12` are above 4000 mg/kg, 80 mg/kg, above 250 mg/kg and 300 mg/kg.
In the same order, the values of `O=C(OCCN1CCN(c2cccc(Cl)c2)CC1)c1ccccc1Nc1ccnc2cc(C(F)(F)F)ccc12` are above 4000 mg/kg, 9 mg/kg, 150 mg/kg and 30 mg/kg.
Consider `O=C(OCCN1CCN(c2cc(C(F)(F)F)cc(C(F)(F)F)c2)CC1)c1ccccc1Nc1ccnc2cc(C(F)(F)F)ccc12`, for which the LD50 at 168 h in data set [1] was determined as 4000 mg/kg. Also, the median effective dose (ED50) in the data set with Mus musculus [2] is 20 mg/kg. For the same compound, in the data set on Mus musculus [3], the ED2 is above 300 mg/kg. Besides, in the data set on Rattus norvegicus, the ED40 is 80 mg/kg.
In the case of `O=C(OCCN1CCN(c2cccc(Cl)c2)CC1)c1ccccc1Nc1ccnc2cc(OC(F)(F)F)ccc12`, the LD50 at 168 h in data set [1] worked out at 4000 mg/kg. In the data set with Mus musculus [2], the median effective dose (ED50) turned out to be 20 mg/kg. For the same compound, the ED2 in the data set on Mus musculus [3] was 300 mg/kg. Also, in the data set on Rattus norvegicus, the ED40 amounted to 85 mg/kg.
In the same order, the values of `Cc1c(N(C)C)c(=O)n(-c2ccccc2)n1C` [AMINOPYRINE] are 800 mg/kg, 40 mg/kg, 250 mg/kg and 60 mg/kg.
In the same order, the values of `O=C(OCCN1CCN(c2cccc(C(F)(F)F)c2)CC1)c1ccccc1Nc1ccnc2cc(C(F)(F)F)ccc12` [ANTRAFENINE] are 4000 mg/kg, 6 mg/kg, 30 mg/kg and 40 mg/kg.
